# Measurements gathered from unrelated publications.
Compound,tested on,assay,conditions,endpoint,value
CC1(C)S[C@@H]2[C@H](NC(=O)[C@H](N)c3ccccc3)C(=O)N2[C@H]1C(=O)O,Streptococcus pyogenes,microbial growth,clinical isolate,MIC90,0.5 µg/mL
c1ccc(Oc2ccc(Nc3c4c(nc5ccccc35)CCC4)cc2)cc1,Leishmania infantum,"parasite growth, MTT",promastigote,EC50,539 nM
C[C@H](Nc1ccc2c(c1)OCCn1cc(N3C(=O)OC[C@H]3C(F)F)nc1-2)C(N)=O,KYSE-510,"cell growth or viability, ATP luminescence",5 days,EC50,87.8 nM
O=C1OC[C@H]2OC(O)[C@H](O)[C@@H](O)[C@@H]2OC(=O)c2cc(O)c(O)c(O)c2-c2c(O)c(O)c3oc(=O)c4c(c(O)c(O)c5oc(=O)c2c3c54)-c2c1cc(O)c(O)c2O (mixture of isomers),Streptococcus mutans,"microbial killing, broth dilution",,MBC,400 µg/mL
C[C@@H]1[C@H](O)[C@@H](C)/C=C/C=C/C=C/C=C/C=C/C=C/C=C/[C@H](O[C@@H]2O[C@H](C)[C@@H](O)[C@H](N)[C@@H]2O)C[C@@H]2O[C@](O)(C[C@@H](O)C[C@@H](O)[C@H](O)CC[C@@H](O)C[C@@H](O)CC(=O)O[C@H]1C)C[C@H](O)[C@H]2C(=O)O,Leishmania infantum,"parasite growth, MTT",promastigote,IC50,1490 nM
O=c1oc2c(O)c(O)cc3c(=O)oc4c(O)c(O)cc1c4c23,Streptococcus mutans,"microbial killing, broth dilution",,MBC,200 µg/mL
C[C@H](N)C(=O)Nc1ccccc1/N=c1\cc(-c2ccc3c(c2)OCCO3)oc2cc(F)ccc12,HCT-116,"cell growth or viability, CCK-8",1 µM,inhibition,5.4%
Cc1nc(Nc2ncc(C(=O)Nc3c(C)cccc3Cl)s2)cc(N2CC[C@H](O)C2)n1,DOHH-2,"cell growth or viability, ATP luminescence","10 µM, 72 h",inhibition,86%
CC(=O)NC[C@H]1CN(c2ccc(N3CCOCC3)c(F)c2)C(=O)O1,Streptococcus pyogenes,microbial growth,clinical isolate,MIC90,2 µg/mL
O=C1O[C@H]2[C@@H]3OC(=O)c4cc(O)c(O)c(O)c4-c4c(O)c(O)c5oc(=O)c6c(c(O)c(O)c7oc(=O)c4c5c76)-c4c(cc(O)c(O)c4O)C(=O)OC[C@H]3OC(O)[C@@H]2OC(=O)c2cc(O)c(O)c(O)c2-c2c1cc(O)c(O)c2O (mixture of isomers),Streptococcus mutans,"microbial killing, broth dilution",,MBC,200 µg/mL
CC[C@H]1OC(=O)[C@H](C)[C@@H](O[C@H]2C[C@@](C)(OC)[C@@H](O)[C@H](C)O2)[C@H](C)[C@@H](O[C@@H]2O[C@H](C)C[C@H](N(C)C)[C@H]2O)[C@](C)(O)C[C@@H](C)/C(=N\OCOCCOC)[C@H](C)[C@@H](O)[C@]1(C)O,Streptococcus pyogenes,microbial growth,clinical isolate,MIC90,2 µg/mL
O=C(Nc1ccccc1/N=c1\cc(-c2ccc3c(c2)OCO3)oc2ccccc12)N1CCNCC1,HCT-116,"cell growth or viability, CCK-8",1 µM,inhibition,15.1%
COc1ccc(NC(=O)Nc2ccc(-c3cn(Cc4ccc(Cl)cc4)nn3)cc2)cc1,PC-9,"cell growth or viability, CCK-8","50 µM, 72 h",viability,87.3%
NCCC(=O)Nc1ccccc1/N=c1\cc(-c2ccc3oc(N)nc3c2)oc2ccccc12,HCT-116,"cell growth or viability, CCK-8",1 µM,inhibition,42.7%
CCOc1ccc(Nc2c3c(nc4ccccc24)CCC3)cc1,Leishmania infantum,"parasite growth, MTT",promastigote,EC50,645 nM
COc1ccc2oc(-c3ccc4nc(N)oc4c3)c/c(=N\c3ccccc3NC(=O)CCN)c2c1,HCT-116,"cell growth or viability, CCK-8",1 µM,inhibition,45.5%
Oc1cc(O)c2c(c1)O[C@H](c1cc(O)c(O)c(O)c1)[C@@H](O)C2,Streptococcus mutans,"microbial killing, broth dilution",,MBC,400 µg/mL
NCCC(=O)Nc1ccc(/N=c2\cc(-c3ccc4c(c3)OCO4)oc3ccccc23)cc1,HCT-116,"cell growth or viability, CCK-8",1 µM,inhibition,12.2%
C[C@@H]1O[C@@H](OC[C@H]2O[C@@H](Oc3c(-c4ccc(O)c(O)c4)oc4cc(O)cc(O)c4c3=O)[C@H](O)[C@@H](O)[C@@H]2O)[C@H](O)[C@H](O)[C@H]1O,Streptococcus mutans,"microbial growth, disc diffusion",500 µg/disc,inhibition zone,14 mm
